# Assays:
# Homo sapiens [1] = species on record: Homo sapiens; test: Selectivity index, ratio of Ki for human 5-HT3 receptor to Ki for human 5-HT7 receptor
# Outline: (§1)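 Selectivity index taken as Ki at the other 5-HT receptor subtype divided by Ki at 5-HT7R, each from [3H]LSD membrane binding run by the NIMH PDSP. Ki values are means of at least three experiments in triplicate.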
# [2] = molecular target: 5-hydroxytryptamine receptor 7 (Homo sapiens, UniProt P34969); test: Displacement of [3H]LSD from human 5-HT7 receptor expressed in HEK cell membranes after 1.5 hrs by microbeta scintillation counting method
# Homo sapiens [3] = species on record: Homo sapiens; test: Selectivity index, ratio of Ki for human 5-HT1A receptor to Ki for human 5-HT7 receptor; outline: as §1
# [4] = AUC (0 to infinity) in ICR mouse at 50 mg/kg, po by LC-MS/MS analysis; type: ADME, organism-based; parameters: dose 50 mg/kg, time infinity, route oral; conditions: in vivo
# Outline: (§2)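 Male ICR mice, 7~8 weeks, 30 ± 5 g; single dose 5 mg/kg IV (n = 5) or 50 mg/kg oral (n = 4). Plasma protein-precipitated with acetonitrile containing internal standard, then LC-MS/MS. Non-compartmental analysis; AUClast by trapezoidal rule. Mean ± SD.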
# [5] = AUC (0 to infinity) in ICR mouse at 5 mg/kg, iv by LC-MS/MS analysis; type: ADME, organism-based; parameters: dose 5 mg/kg, time infinity, route intravenous; conditions: in vivo; outline: as §2
# Mus musculus [6] = test: Toxicity in ICR mouse assessed as mortality at 5 mg/kg, iv; type: organism-based; conditions: in vivo
# Outline: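 Observed in male ICR mice (7~8 weeks, 30 ± 5 g; n = 5) during a pharmacokinetic study after a single intravenous dose. Mice were held at 23 ± 3° and about 55% ± 10% humidity with standard feed and tap water. Blood was drawn via carotid artery from 0.08 to 8 h after dosing.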
# [7] = Cmax in ICR mouse at 50 mg/kg, po by LC-MS/MS analysis; type: ADME, organism-based; parameters: dose 50 mg/kg, route oral; conditions: in vivo; outline: as §2
# [8] = AUClast in ICR mouse at 50 mg/kg, po by LC-MS/MS analysis; type: ADME, organism-based; parameters: dose 50 mg/kg, route oral, time 0 - last; conditions: in vivo; outline: as §2
# [9] = Oral bioavailability in ICR mouse at 50 mg/kg by LC-MS/MS analysis; type: ADME, organism-based; conditions: in vivo; outline: as §2
# [10] = Cmax in ICR mouse at 5 mg/kg, iv by LC-MS/MS analysis; type: ADME, organism-based; parameters: dose 5 mg/kg, route intravenous; conditions: in vivo; outline: as §2
# [11] = Terminal half-life in ICR mouse at 5 mg/kg, iv by LC-MS/MS analysis; type: ADME, organism-based; conditions: in vivo, read-out: beta t1/2 (converted); outline: as §2
# [12] = Tmax in ICR mouse at 50 mg/kg, po by LC-MS/MS analysis; type: ADME, organism-based; conditions: in vivo
# Outline: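 Male ICR mice, 7~8 weeks, 30 ± 5 g, given a single oral dose of 50 mg/kg (n = 4). Carotid-artery blood was sampled at 0, 0.25, 0.5, 1, 2, 4, 6 and 8 h. Plasma was protein-precipitated with acetonitrile containing internal standard and quantified by LC-MS/MS on a C18 gradient. Parameters came from non-compartmental analysis and are reported as mean ± SD.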
# CYP3A4 = CYP3A4 (Homo sapiens, UniProt P08684); test: Inhibition of CYP3A4 in human liver microsomes assessed as remaining activity at 10 uM using midazolam as substrate preincubated for 5 mins followed by addition of NADPH generating system measured after 15 mins by LC-MS analysis; type: ADME; conditions: probe midazolam, read-out: Activity
# Outline: (§3)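 Human liver microsomes 0.25 mg/ml in 0.1 M phosphate, pH 7.4, with a probe cocktail: phenacetin 50 μM, diclofenac 10 μM, S-mephenytoin 100 μM, dextromethorphan 5 μM, midazolam 2.5 μM. Test compound at 10 μM versus 0 μM control. 5 min at 37 °C, then NADPH-generating system for 15 min. Acetonitrile quench; metabolites measured by LC/MS as % remaining activity.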
# CYP2D6 = CYP2D6 (Homo sapiens, UniProt P10635); test: Inhibition of CYP2D6 in human liver microsomes assessed as remaining activity at 10 uM using dextromethorphan as substrate preincubated for 5 mins followed by addition of NADPH generating system measured after 15 mins by LC-MS analysis; type: ADME; conditions: probe dextromethorphan, read-out: Activity; outline: as §3
# Mus musculus [13] = test: Sleep promoting activity in C57B1/6J mouse assessed as decrease in total rapid eye movement sleep time at 30 mg/kg, ip measured over 4 hrs by electroencephalogram method; type: functional; parameters: scale not given: the % may be the effect or the level left
# Outline: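 Adult male C57Bl/6J mice, 10 weeks old, with parietal EEG screw electrodes implanted under ketamine. EEG and EMG recorded for 8 h from 9 AM, starting one day before dosing as baseline. On test day, 30 mg/kg i.p. at the start of the light phase, with EEG/EMG recorded for 8 h and scored in 2-h bins. n = 6-9 per group; mean ± SEM versus vehicle.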
# [14] = Stability in human liver microsomes assessed as drug recovery at 1 uM preincubated for 5 mins followed by addition of NADPH generation system and measured after 30 mins by LC-MS analysis; type: ADME, microsome; conditions: read-out: Drug recovery
# Outline: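 Human liver microsomes 0.5 mg/ml in 0.1 M phosphate, pH 7.4, with 1 μM compound. Preincubated 5 min at 37 °C, then NADPH-generating system added for 30 min at 37 °C. Acetonitrile with internal standard added to stop the reaction, centrifuged, and supernatant analysed by LC/MS as % remaining.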
# [15] = Tmax in ICR mouse at 5 mg/kg, iv by LC-MS/MS analysis; type: ADME, organism-based; conditions: in vivo; outline: as §2
# CYP2C9 = CYP2C9 (Homo sapiens, UniProt P11712); test: Inhibition of CYP2C9 in human liver microsomes assessed as remaining activity at 10 uM using diclofenac as substrate preincubated for 5 mins followed by addition of NADPH generating system measured after 15 mins by LC-MS analysis; type: ADME; conditions: probe diclofenac, read-out: Activity; outline: as §3
# CYP2C9, sequence (P11712 whole entry): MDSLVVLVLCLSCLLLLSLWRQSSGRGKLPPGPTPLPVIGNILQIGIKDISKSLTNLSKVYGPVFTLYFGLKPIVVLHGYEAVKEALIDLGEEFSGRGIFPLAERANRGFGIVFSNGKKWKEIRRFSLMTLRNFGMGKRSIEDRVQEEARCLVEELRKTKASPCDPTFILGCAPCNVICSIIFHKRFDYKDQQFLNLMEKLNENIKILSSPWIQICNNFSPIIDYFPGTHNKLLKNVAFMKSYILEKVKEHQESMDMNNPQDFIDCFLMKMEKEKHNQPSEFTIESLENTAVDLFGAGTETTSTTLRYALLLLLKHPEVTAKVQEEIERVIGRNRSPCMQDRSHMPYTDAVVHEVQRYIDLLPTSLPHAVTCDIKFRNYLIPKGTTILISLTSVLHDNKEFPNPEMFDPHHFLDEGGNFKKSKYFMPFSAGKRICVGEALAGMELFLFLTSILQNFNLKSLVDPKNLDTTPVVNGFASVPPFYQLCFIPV
# CYP3A4, sequence (P08684 whole entry): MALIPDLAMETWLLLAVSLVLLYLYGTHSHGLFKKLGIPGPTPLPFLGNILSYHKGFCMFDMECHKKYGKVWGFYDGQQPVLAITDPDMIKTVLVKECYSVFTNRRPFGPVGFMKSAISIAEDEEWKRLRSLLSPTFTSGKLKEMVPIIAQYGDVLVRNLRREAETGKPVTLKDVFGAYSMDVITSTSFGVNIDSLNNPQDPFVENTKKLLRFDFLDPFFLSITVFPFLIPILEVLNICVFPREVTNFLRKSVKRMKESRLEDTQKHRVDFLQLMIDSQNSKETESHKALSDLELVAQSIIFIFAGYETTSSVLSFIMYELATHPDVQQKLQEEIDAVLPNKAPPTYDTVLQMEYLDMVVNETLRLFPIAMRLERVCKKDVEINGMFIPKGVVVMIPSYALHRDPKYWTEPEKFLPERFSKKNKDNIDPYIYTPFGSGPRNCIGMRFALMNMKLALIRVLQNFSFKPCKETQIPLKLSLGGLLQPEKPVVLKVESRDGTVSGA
# 5-hydroxytryptamine receptor 7, sequence (P34969 whole entry): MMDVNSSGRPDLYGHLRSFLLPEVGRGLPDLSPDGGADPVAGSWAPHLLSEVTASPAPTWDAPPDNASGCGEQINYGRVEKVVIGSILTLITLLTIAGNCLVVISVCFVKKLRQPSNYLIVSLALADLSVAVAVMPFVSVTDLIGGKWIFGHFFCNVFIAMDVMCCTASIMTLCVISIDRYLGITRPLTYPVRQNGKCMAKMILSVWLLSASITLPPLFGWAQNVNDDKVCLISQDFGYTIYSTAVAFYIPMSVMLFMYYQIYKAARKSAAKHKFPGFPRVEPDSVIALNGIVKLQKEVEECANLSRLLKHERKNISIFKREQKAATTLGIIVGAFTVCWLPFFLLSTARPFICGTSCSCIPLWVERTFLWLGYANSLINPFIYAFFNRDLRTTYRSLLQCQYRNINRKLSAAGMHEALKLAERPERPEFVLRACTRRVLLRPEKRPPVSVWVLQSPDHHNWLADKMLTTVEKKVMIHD
# CYP2D6, sequence (P10635 whole entry): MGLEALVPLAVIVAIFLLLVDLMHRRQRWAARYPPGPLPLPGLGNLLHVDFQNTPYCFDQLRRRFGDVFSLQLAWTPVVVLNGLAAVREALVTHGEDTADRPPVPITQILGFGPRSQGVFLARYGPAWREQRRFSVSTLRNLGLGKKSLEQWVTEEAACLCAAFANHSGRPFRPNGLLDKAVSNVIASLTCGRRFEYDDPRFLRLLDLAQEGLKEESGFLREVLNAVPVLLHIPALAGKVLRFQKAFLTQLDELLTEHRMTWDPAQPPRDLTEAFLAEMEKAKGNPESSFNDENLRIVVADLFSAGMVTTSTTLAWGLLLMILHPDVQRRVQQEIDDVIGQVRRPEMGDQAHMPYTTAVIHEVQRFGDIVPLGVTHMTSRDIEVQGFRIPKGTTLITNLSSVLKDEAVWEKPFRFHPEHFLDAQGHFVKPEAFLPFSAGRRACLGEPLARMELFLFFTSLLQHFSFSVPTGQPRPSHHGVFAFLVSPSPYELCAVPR
structure (smiles),measurement,setting,value
Cc1ccc(-c2noc3c2CCNCC3)cc1,Ratio Ki,Homo sapiens [1],26.3
Fc1ccc(-c2n[nH]c3c2CCNCC3)cc1,Ki,[2],104 nM
same,Ratio Ki,Homo sapiens [3],18
Clc1ccc(-c2n[nH]c3c2CCNCC3)cc1,AUC(0-inf),[4],64300 ng·h/mL
same,AUC(0-inf),[5],5210 ng·h/mL
same,Activity,Mus musculus [6],Non-Toxic
same,Cmax,[7],11800 ng/mL
same,AUC(0-t),[8],53700 ng·h/mL
same,bioavailability,[9],90.8%
same,Cmax,[10],2200 ng/mL
same,half-life,[11],1.78 h
same,Tmax,[12],1.37 h
same,"activity at 0.25 h, 10 µM",CYP3A4,95.4%
same,"activity at 0.25 h, 10 µM",CYP2D6,75.7%
same,Activity,Mus musculus [13],69.4%
same,"remaining at 0.5 h, 1 µM",[14],82.4%
same,Tmax,[15],6.6 min
same,"activity at 0.25 h, 10 µM",CYP2C9,> 100%

# From ChEMBL document CHEMBL4196105, “Discovery of β-Arrestin Biased Ligands of 5-HT7R” (J Med Chem, 2018)
